We go through 4 compounds from ChEMBL document CHEMBL2331225, “Structure-based design, synthesis and evaluation of novel anthra[1,2-d]imidazole-6,11-dione derivatives as telomerase inhibitors and potential for cancer polypharmacology” (Eur J Med Chem, 2013).

Activity calls are given as the source filed them. No cut-off for these calls is given here.

In test [1] the target is DNA polymerase I, thermostable (Thermus aquaticus) (UniProt P19821). The test can be described thus: Inhibition of Thermus aquaticus DNA polymerase compound after telomerase extension step and before PCR-amplification step during TRAP assay. The essentials: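 TRAP-m variant: compounds were added after the telomerase extension step and before PCR amplification, using H1299 telomerase extracts, with RNase A-treated extracts as negative control.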
Sequence of DNA polymerase I, thermostable (Thermus aquaticus) (P19821 whole entry): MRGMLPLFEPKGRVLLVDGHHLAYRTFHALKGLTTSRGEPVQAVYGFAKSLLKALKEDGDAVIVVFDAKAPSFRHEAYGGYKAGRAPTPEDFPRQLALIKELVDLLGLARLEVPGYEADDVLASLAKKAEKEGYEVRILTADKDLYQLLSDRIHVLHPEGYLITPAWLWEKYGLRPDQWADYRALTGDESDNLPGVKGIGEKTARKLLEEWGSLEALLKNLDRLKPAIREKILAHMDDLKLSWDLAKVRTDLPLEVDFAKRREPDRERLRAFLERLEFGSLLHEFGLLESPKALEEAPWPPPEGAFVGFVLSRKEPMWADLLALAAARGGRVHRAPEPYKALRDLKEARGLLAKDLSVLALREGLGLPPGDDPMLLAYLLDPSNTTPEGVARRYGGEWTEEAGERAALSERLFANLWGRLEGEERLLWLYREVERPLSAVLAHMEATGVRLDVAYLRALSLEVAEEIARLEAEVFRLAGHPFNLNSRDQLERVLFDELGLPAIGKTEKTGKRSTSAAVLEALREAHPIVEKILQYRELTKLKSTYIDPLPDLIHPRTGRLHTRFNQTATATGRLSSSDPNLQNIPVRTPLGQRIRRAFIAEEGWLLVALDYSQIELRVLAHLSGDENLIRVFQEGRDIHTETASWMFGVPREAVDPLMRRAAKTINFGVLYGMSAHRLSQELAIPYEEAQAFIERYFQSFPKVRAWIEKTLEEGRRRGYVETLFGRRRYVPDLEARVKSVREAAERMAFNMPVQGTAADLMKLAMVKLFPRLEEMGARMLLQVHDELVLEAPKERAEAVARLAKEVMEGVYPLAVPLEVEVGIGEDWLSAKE

Test [2] is described as follows: Cytotoxicity against human H1299 cells assessed as cell viability at 10 uM after 48 hrs by MTT assay. To be noted: NCI-H1299, 48 h, read-out: Activity. It is filed as functional. The essentials: (§1)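 H1299 cells at about 2 × 10³ per well were grown 24 h at 37 °C in 5% CO₂. Compounds were dissolved in DMSO just before use and diluted into complete medium. After 48 h exposure, MTT was added for 4 h at 37 °C, then lysis buffer (20% SDS, 50% DMF) for 16 h at 37 °C. Absorbance was read at 550 nm.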

In test [3] the test system is PC-3. The test can be described thus: Growth inhibition of human PC3 cells after 48 hrs by SRB assay. Type of test: functional, cell-based. Particulars: PC-3, 48 h. The essentials:
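PC-3 cells were seeded in medium with 5% FBS; after 24 h a plate was fixed with 10% TCA as T₀. Vehicle (0.1% DMSO) or compound was given for 48 h, then cells were TCA-fixed, stained with 0.4% SRB in 1% acetic acid, solubilized in 10 mM Trizma base and read at 515 nm. IC₅₀ is the concentration halving the protein increase seen in controls.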

Test [4] concerns the target T1, Telomerase reverse transcriptase (Homo sapiens, UniProt O14746). The test can be described thus: Inhibition of TERT transcriptional activity in human H1299 cells assessed SEAP activity at 1 uM incubated for 24 hrs by SEAP assay. Type of test: cell-based. Also noted: scale not given: the % may be the effect or the level left. In outline:
(§2)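 H1299 stable clones carry the hTERT promoter (−3338 to +1 bp) upstream of SEAP, introduced by electroporation and selected with G418. About 2 × 10³ cells per well were grown 24 h at 37 °C, given fresh medium, then drug for 24 h. Collected media were heated at 65 °C for 10 min, mixed with equal SEAP buffer (2 M diethanolamine, 1 mM MgCl₂, 20 mM L-homoarginine) and p-nitrophenyl phosphate at 12 mM final.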

A short description of test [5]: Cytotoxicity against human NCI-ADR-RES cells assessed as cell growth level at 10 uM. It is filed as functional.
The test system of another test is MOLT-4. The test can be described thus: Cytotoxicity against human MOLT4 cells assessed as cell growth level at 10 uM. It is filed as functional.
Test [6] deals with T1, Telomerase reverse transcriptase. The test can be described thus: Inhibition of TERT transcriptional activity in human H1299 cells assessed SEAP activity at 10 uM incubated for 24 hrs by SEAP assay. Type of test: cell-based. Also noted: scale not given: the % may be the effect or the level left. The essentials: as §2
Test [7] in a line: Cytotoxicity against human H1299 cells assessed as cell viability at 1 uM after 48 hrs by MTT assay. Particulars: NCI-H1299, 48 h, read-out: Activity. Type of test: functional. The essentials: as §1
Test [8] has as its target T1, Telomerase reverse transcriptase. The test can be described thus: Inhibition of TERT activity in human H1299 cells homogenates incubated for 5 mins by TRAP assay. Type of test: cell-free. In outline:
(§3)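 Telomerase-active extracts were prepared from H1299 cells, and lysate protein was measured against BSA standards. Compounds were tested in the TRAP assay, with RNase A-treated extracts as negative controls.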

In the next test the test system is A498. The test can be described thus: Cytotoxicity against human A498 cells assessed as cell growth level at 10 uM. Type of test: functional.
Test [9] is described as follows: Cytotoxicity against human H1299 cells assessed as cell viability at 100 uM after 48 hrs by MTT assay. It is filed as functional. Particulars: NCI-H1299, 48 h, read-out: Activity. In outline:
as §1

Test [10] addresses T1, Telomerase reverse transcriptase. The test can be described thus: Inhibition of TERT transcriptional activity in human H1299 cells assessed SEAP activity at 100 uM incubated for 24 hrs by SEAP assay. Type of test: cell-based. Also noted: scale not given: the % may be the effect or the level left. In outline: as §2
Test [11] shares this target. The test can be described thus: Inhibition of TERT activity in human H1299 cells homogenates incubated for 5 mins at 100 uM by TRAP assay. Type of test: cell-free. In outline: as §3
The test system of test [12] is PC-3. The test can be described thus: Cytotoxicity against human PC3 cells assessed as cell growth level at 10 uM. Type of test: functional.
Another test has as its system COLO 205. The test can be described thus: Cytotoxicity against human COLO205 cells assessed as cell growth level at 10 uM. Type of test: functional.
The subject of another test is DU-145. The test can be described thus: Cytotoxicity against human DU145 cells assessed as cell growth level at 10 uM. It is filed as functional.
Test [13] in a line: Cytotoxicity against human EKVX cells assessed as cell growth level at 10 uM. It is filed as functional.
The next test relates to SNB-19. The test can be described thus: Cytotoxicity against human SNB19 cells assessed as cell growth level at 10 uM. It is filed as functional.

T1 sequence (O14746 whole entry): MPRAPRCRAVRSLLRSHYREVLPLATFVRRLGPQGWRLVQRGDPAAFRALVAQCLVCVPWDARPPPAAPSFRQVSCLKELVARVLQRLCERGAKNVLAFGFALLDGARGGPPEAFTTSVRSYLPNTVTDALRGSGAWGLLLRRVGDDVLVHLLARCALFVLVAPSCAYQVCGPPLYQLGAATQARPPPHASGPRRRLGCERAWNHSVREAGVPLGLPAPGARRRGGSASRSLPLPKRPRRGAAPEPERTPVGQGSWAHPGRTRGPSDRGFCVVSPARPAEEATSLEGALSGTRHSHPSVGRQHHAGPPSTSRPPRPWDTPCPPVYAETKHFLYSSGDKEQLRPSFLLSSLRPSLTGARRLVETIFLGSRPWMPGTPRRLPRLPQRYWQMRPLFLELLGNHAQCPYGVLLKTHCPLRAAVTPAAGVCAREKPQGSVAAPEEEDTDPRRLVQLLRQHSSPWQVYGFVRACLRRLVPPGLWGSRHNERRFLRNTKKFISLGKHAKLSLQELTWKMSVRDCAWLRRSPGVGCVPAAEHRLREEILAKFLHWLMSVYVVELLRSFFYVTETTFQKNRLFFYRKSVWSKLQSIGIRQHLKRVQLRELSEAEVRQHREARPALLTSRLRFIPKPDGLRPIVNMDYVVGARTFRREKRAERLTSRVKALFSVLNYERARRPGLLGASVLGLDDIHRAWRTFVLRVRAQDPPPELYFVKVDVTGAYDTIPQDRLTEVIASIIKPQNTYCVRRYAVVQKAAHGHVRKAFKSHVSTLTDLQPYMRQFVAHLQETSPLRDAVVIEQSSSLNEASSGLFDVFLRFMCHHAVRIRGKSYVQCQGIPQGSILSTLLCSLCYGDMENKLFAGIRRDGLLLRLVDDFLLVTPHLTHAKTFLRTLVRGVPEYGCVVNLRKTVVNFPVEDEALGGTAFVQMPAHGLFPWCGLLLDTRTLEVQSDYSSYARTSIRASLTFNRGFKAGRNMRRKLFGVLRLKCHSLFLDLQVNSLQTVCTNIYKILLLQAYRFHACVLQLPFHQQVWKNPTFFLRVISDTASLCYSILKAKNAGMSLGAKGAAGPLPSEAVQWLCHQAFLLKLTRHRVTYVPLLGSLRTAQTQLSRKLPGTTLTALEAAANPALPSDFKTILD

For `CN1CCN(Cc2nc3ccc4c(c3[nH]2)C(=O)c2ccccc2C4=O)CC1`, the inhibition entry in [1] was “inactive”. Further, in test [2], the viability at 10 µM was determined as 35%. The IC50 is 6.5 µM with PC-3 [3] and more than 10 µM in test [8]. Further, the Activity in test [4] is 106%; in [5] it was 62.93%; with MOLT-4 it was -13.44%; in [6] it was 23%; in the test on A498 it was 69.36%; in [10] it was 6%. Besides, in the test with PC-3 [12], the Activity is recorded as 60.08%. In test [7], the viability at 1 µM came to 87%. Moreover, the viability at 100 µM in test [9] was 0%. The “TERT inhibition (active/not active)” value in [11] was “Active”.
Turning to `CCN(CC)Cc1nc2ccc3c(c2[nH]1)C(=O)c1ccccc1C3=O`, the viability at 10 µM in [2] worked out at 55%. In the test with PC-3 [3], this compound displayed an IC50 of 10.3 µM. Moreover, the Activity in test [4] was 91%; with MOLT-4 it was -9.43%; in test [6], 32%; with A498, 49.5%; in test [10], 0%; in the test on PC-3 [12] it was 73.54%. Also, the Activity with COLO 205 is on record as 81%. Further, in [7], the viability at 1 µM is 101%. Besides, the viability at 100 µM in test [9] worked out at 0%. For the same compound, the “TERT inhibition (active/not active)” value in test [11] is “inactive”.
Turning to `CCN1CCN(Cc2nc3ccc4c(c3[nH]2)C(=O)c2ccccc2C4=O)CC1`, the inhibition entry in test [1] was “inactive”. Also, the viability at 10 µM in [2] came out at 35%. Also, the IC50 in the test with PC-3 [3] was 6.5 µM; in [8], more than 10 µM. For the same compound, the Activity in [4] was 92%; in [6], 14%; in test [10], 0%. The viability at 1 µM in test [7] was determined as 86%. Moreover, the viability at 100 µM in test [9] is 0%. In test [11], the “TERT inhibition (active/not active)” value was “Active”.
As to `O=C1c2ccccc2C(=O)c2c1ccc1nc(CN3CCN(c4ccccn4)CC3)[nH]c21`, the Activity amounted to 89.1% in the test with DU-145; 91% in test [4]; 63% in [13]; 57% in [6]; 81% with SNB-19; 68.23% in the test on A498. Also, the Activity in [10] stood at 1%; with PC-3 [12], 81.46%. Also, the viability at 10 µM in test [2] turned out to be 69%. For the same compound, in the test on PC-3 [3], the IC50 was more than 30 µM. The viability at 1 µM in [7] stood at 91%. In test [9], the viability at 100 µM stood at 20%. In [11], the “TERT inhibition (active/not active)” value is “inactive”.
